SR-BI DiI-HDL act = enhances SR-BI lipid uptake from DiI-HDL. CHO ldlA[mSR-BI] cells, DiI-HDL uptake fluorescence, 3 h; 100 = double the neutral-control signal. activation, % at 12.5 µM. 0.096% of 320,000 active. AID 504775;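 active = mean replicate activation of at least 60% and every replicate at or above 60%; inconclusive = mean or all-replicate condition met, but not both; inactive = mean below 60% and not all replicates reaching 60%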;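 note: 0% = median plate neutral-control signal and 100% = twice that signal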
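Material – SR-BI-overexpressing, LDLR-lacking CHO cells · Medium – BSA-supplemented, HEPES-buffered Ham's F12, pH 7.4 · Doses – single concentration · Times – compound with DiI-HDL co-incubation, 3 h at 37 °C · Measured by – bottom-read fluorescence, 550/595 nm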
SR-BI HDL uptake = blocks mouse SR-BI lipid uptake from DiI-HDL; ldlA[mSR-BI] CHO cells, DiI-HDL uptake fluorescence, 3 h; 0.96% of 320,000 active; Q61009; inhibition, % at 12.5 µM; AID 488896;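 active = mean replicate inhibition of at least 70% and a set share of replicates each scoring 70 or more; inconclusive = meets just one of the two criteria; inactive = fails both criteria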;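 note: 0% = median of neutral control wells and 100% = median of positive control wells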
Target sequence (Q61009 whole entry, looked up): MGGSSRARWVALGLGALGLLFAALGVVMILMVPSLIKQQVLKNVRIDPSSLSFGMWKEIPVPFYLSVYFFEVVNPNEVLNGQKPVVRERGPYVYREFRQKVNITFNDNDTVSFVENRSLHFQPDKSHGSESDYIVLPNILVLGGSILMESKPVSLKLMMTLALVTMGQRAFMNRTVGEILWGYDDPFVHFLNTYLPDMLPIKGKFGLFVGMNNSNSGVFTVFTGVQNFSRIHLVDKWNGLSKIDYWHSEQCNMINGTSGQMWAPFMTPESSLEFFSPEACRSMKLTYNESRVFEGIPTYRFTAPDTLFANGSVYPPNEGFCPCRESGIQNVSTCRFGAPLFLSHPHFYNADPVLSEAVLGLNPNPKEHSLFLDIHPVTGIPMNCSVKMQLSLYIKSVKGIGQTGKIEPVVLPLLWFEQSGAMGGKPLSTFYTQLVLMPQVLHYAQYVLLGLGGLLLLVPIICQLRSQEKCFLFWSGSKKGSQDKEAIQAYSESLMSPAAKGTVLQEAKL
CDK5 inh = CDK5/p35 (human) kinase inhibition. AID 488839. inhibition, % at 10 µM. 0.01% of 330,000 active. Recombinant CDK5/p35, ADP-Glo luminescence, 60 min. Q00535+Q15078;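 active = highest replicate inhibition of at least 50% and at least 75% of replicates reaching 50%; inconclusive = only one of the two criteria met; inactive = both criteria failed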;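 note: plate controls were DMSO neutral control for no effect and GW8510 at 10 µM for full effect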
dFosB activator = mouse delta FosB homodimer activation; P13346; 0.99% of 340,000 active; activation, % at 25 µM; purified delta FosB, TAMRA-CDK5 oligo fluorescence polarization; percent of positive-control signal above neutral wells;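 active = mean activation above about 17%, with every replicate also reaching it, limit read from the data, passing the limit was not always enough; inconclusive = only one of the two conditions met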
An asterisk follows results filed as active; i = inactive; ? = inconclusive; . = no result given. In the library only some 2% were active in any assay of this set; here they are far more common.

SMILES	SR-BI DiI-HDL act	SR-BI HDL uptake	CDK5 inh	dFosB activator
COc1cc2[nH]c(=S)n(Cc3cccs3)c(=O)c2cc1OC	-20	20	-2	19*
Fc1ccc(Nc2nc(NCc3ccco3)c3ccccc3n2)cc1	-11	11	2	53*
Cc1ccc(Nc2nc(NCCO)c3ccccc3n2)cc1C	0	0	1	32*
Cn1c(=O)n(CCc2ccccc2)c(=O)c2c1nc1n2CCCN1CCc1ccccc1	506*	i	1	-8
O=C(Nc1ccc(N2CCCC2)cc1)c1cc2ccccc2o1	-72	72*	-1	10
CCCCNc1c(-c2cccc(-c3ccc(OC)cc3)c2)nc2ccc(C)cn12	-44	44	1	0
CCc1ccc(/C=N/NC(=O)c2cc(C3CC3)nc3ccc(Br)cc23)s1	-87	87*	-1	-6
COc1cccc(C(=O)Nc2cccc(-c3ccccc3)c2)c1	-38	38	0	-13
N=C1/C(=C/c2cccn2CCOc2ccccc2)C(=O)N=C2SC=C(c3ccccc3)N12	-75	75*	0	-4
COc1ccc(Cl)cc1NC(=S)Nc1ccccc1C	-9	9	-3	-8
CC(=O)Oc1ccc(C(=O)Nc2ccccc2C(=O)NCC(C)C)cc1	-74	74*	0	-4
Cc1cc2ccccn2c1C(=O)c1cc([N+](=O)[O-])cc([N+](=O)[O-])c1	-83	82*	-1	-2
CCOc1ccc(NC(=S)N2CCN(S(=O)(=O)c3ccccc3)CC2)cc1	.	-8	-1	0
COc1cccc(C=NNC(=O)c2ccncc2)c1O	-31	31	0	4
O=C(N=C1SC2CS(=O)(=O)CC2N1c1cccc(Cl)c1Cl)C1CCCO1 (stereo not drawn)	15	-15	0	-18
CC(C)CCOc1ccc(C2(C)NC(=O)NC2=O)cc1 (stereo not drawn)	3	-3	0	-5
COc1ccc([N+](=O)[O-])cc1NC(=O)C(C)N1CCN(C(=O)c2ccco2)CC1 (stereo not drawn)	-72	72*	-1	-8
OCCCCc1nccc2c1[nH]c1ccccc12	538*	i	1	-4
CCN(Cc1ccncc1)Cc1ccc(Br)cc1	19	-19	-2	-3
COc1ccc(C(=O)Nc2cccc(/C(C)=N/NC(=O)c3ccc([N+](=O)[O-])cc3)c2)cc1OC	-71	71*	-1	-6
CNc1cnn(-c2ccc(C)cc2)c(=O)c1Cl	32	-32	-1	4
Cc1ccc(NC(=S)N/N=C/c2c(C)[nH]c3ccccc23)cc1	-102	102*	1	-3
O=C(CN1C(=O)NC2(CCCC2)C1=O)Nc1nc(-c2ccc(F)cc2)cs1	-44	44	-1	0
CCN(CC)C(=O)COc1ccc(-c2nnc(Nc3ccc(OC)c(C(=O)NC)c3)c3ccccc23)cc1	-87	87*	1	-16
CCOC(=O)c1cnc(SCc2nc(N)nc(Nc3ccc(C)cc3)n2)nc1N	-17	17	-1	48*
SMILES	SR-BI DiI-HDL act	SR-BI HDL uptake	CDK5 inh	dFosB activator
CCn1c(C)c(C)c2cc(C(=O)N3CCc4ccccc4C3)ccc21	-10	10	.	19*
Cc1ccc(C(=O)Nc2ccc(C(=O)N/N=C/c3c[nH]c4ccccc34)cc2)cc1	-94	94*	-2	5
Cc1ccn2c(NC3CCCC3)c(-c3ccccn3)nc2c1	-23	23	0	-2
CCOC(=O)c1cc(C)n(CCc2ccccc2)c1C	-80	80*	0	-9
COc1ccc(-c2sc(NC(=O)c3ccc(C)cc3)nc2-c2ccc([N+](=O)[O-])cc2)cc1	-90	90*	2	4
Cc1ccc(C(=O)Nc2cccc(-c3ccc(N4CCOCC4)nn3)c2)cc1	-17	17	1	-4
CCN(C(=O)COC(=O)c1ccc(Br)o1)C1CCCCC1	-5	5	-10	-2
O=C(c1ccccc1Cl)N1N=C(c2cccs2)CC1c1cccc(O)c1 (stereo not drawn)	-26	26	1	-16
CC(=O)NC1CC2CCCC(C1)N2C(=O)Nc1cccc(C(C)=O)c1 (stereo not drawn)	10	-10	1	9
COc1cc(NC(=S)NC(=O)c2ccccc2F)ccc1NC(=O)c1cccs1	-83	83*	-1	-9
O=C(Nc1ccccc1C(=O)Nc1ccc(F)cc1)c1ccco1	-75	75*	2	-6
C/C(CCC1CC(C)(C)OC1=O)=N\NC(N)=S (stereo not drawn)	-72	72*	1	-4
Cc1ccccc1NS(=O)(=O)c1cc(C(=O)Nc2cccc([N+](=O)[O-])c2)ccc1C	-72	72*	0	5
COc1ccccc1N(C)S(=O)(=O)c1ccc(Cl)c(C(=O)N2CCC2)c1	13	-13	1	-4
CC1(C)Cc2c(c(N3CCCC3)nc3sc(C(=O)Nc4ccccc4)c(N)c23)CO1	-76	76*	.	-9
COc1ccc(OC)c(-c2cc(C(=O)Nc3cccc(Cl)c3)no2)c1	-94	94*	0	6
Cc1cccc(C(=O)NC2CCN(S(=O)(=O)c3ccc(F)cc3)CC2)c1	-18	18	-1	-1
Cc1ccc(NC(=O)c2ccc(C)cc2)cc1	-25	25	1	5
CCOC(=O)/C(=C\c1ccc(OC(F)F)cc1)C1=Nn2c(nnc2-c2ccc(Cl)cc2)SC1	-89	89*	-1	-9
CCOC(=O)Oc1c(OC)cc(C(=O)O[C@@H]2C[C@@H]3CN4CCc5c([nH]c6cc(OC)ccc56)[C@H]4C[C@@H]3[C@H](C(=O)OC)[C@H]2OC)cc1OC	-70	70	0	29*
CC(C)CN(C(=O)Cn1c(Cl)nc2c1c(=O)n(C)c(=O)n2C)C1CCS(=O)(=O)C1 (stereo not drawn)	22	-22	0	8
CCCCn1c(N)c(N(CCOC)C(=O)C2CCN(c3ncnc4sc(C)c(C)c34)CC2)c(=O)[nH]c1=O	-6	6	1	-5
CCCCNc1c(-c2ccc(-c3ccc(C(C)=O)cc3)c(OC)c2)nc2cnccn12	-73	73*	-4	1
Nc1nc(-c2ccccc2)c(N=Nc2cccc3ccccc23)s1	-134	134*	2	6
CCOC(=O)c1c(C)n(CCO)c2ccc(O)cc12	27	-27	-1	-3
SMILES	SR-BI DiI-HDL act	SR-BI HDL uptake	CDK5 inh	dFosB activator
CCOC(=O)c1ccc(Nc2ccc(-c3ccc(OC)c(OC)c3)nn2)cc1	-35	35	0	-19
Cn1c(=O)c2c(ncn2CC2OCCO2)n(C)c1=O	9	-9	1	-3
CCOC(=O)c1[nH]c2ccc(F)cc2c1NC(=O)c1cc(OC)c(OC)c(OC)c1	-71	71*	0	3
CCOc1ccccc1NC(=O)c1ccc2[nH]c(C)c(C)c2c1	.	.	2	-7
Cc1cc(C)c(NC(=O)/C(=C/c2ccccc2)c2ccccc2)c(C)c1	15	-15	1	-3
CC(C)c1cc(C(C)C)c(S(=O)(=O)N2CCNCC2)c(C(C)C)c1	7	-7	-3	4
Cc1ccccc1Nc1nnc(SCC(=O)N(C)C2CCS(=O)(=O)C2)s1 (stereo not drawn)	14	-14	1	1
